These results are taken from ChEMBL document CHEMBL4831483, “Discovery and optimization of 2-((1H-indol-3-yl)thio)-N-benzyl-acetamides as novel SARS-CoV-2 RdRp inhibitors” (Eur J Med Chem, 2021).

What is called IC50 is the concentration that inhibits the measured activity by half. As usually defined, the CC50 is the concentration giving 50% cytotoxicity.

The target of data set [1] is T1, Replicase polyprotein 1ab (Severe acute respiratory syndrome coronavirus 2, UniProt P0DTD1). The data set is described as follows: (§1) Inhibition of SARS-CoV-2 RdRp transfected in human HEK293T cells cotransfected with Cov-Gluc by Gaussia luciferase reporter gene method. The class given is cell-based. An outline of the steps:
(§2)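 HEK293T cells were co-transfected with CoV-Gluc reporter plus C-terminally flag-tagged codon-optimized nsp12, nsp7 and nsp8 plasmids (1:10:30:30). After 12 h, cells were re-seeded in 96-well plates at 10^4/well and treated with serially diluted compound. Gaussia luciferase activity in supernatants gave dose-response IC50. Triplicate assays, mean ± SD.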
On the technique in general: A reporter such as luciferase makes a cellular process visible.

The test system of another data set is HEK-293T. The data set is described as follows: (§3) Cytotoxicity against human HEK293T cells assessed as reduction in cell viability incubated for 24 hrs by CCK8 assay. It is filed as cell-based. The following applies: hek-293t, 24 h. An outline of the steps:
(§4)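 HEK293T cells in 96-well plates were exposed to compound at 0.78–100 μM for 24 h. CCK-8 reagent was then added for 1 h at 37 °C and OD450 read. Viability was normalised to DMSO-only cells to give CC50. Triplicate assays, mean ± SD.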
A general note: Formazan colour is commonly taken as a measure of viable cells.

Data set [2] has as its target Replicase polyprotein 1ab (Severe acute respiratory syndrome coronavirus 2) (UniProt P0DTD1). The data set is described as §1. It is filed as cell-based. The gist of the method:
as §2

Data set [3] has the same target. The data set is described as follows: Inhibition of SARS-CoV-2 RdRp transfected in HEK293T cells cotransfected with CoV-Gluc assessed as decrease in plus and minus strand-Gluc RNA levels incubated for 24 hrs by qRT-PCR analysis. The class given is cell-based. The note with it: dose 5-10 µM. An outline of the steps:
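HEK293T cells were transfected with CoV-Gluc, nsp12, nsp7 and nsp8 plasmids (1:10:30:30). At 6 h post-transfection, medium was replaced with fresh medium containing compound, and cells were cultured a further 24 h. Total cellular RNA was extracted and CoV-Gluc RNA quantified by real-time qRT-PCR.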
(In qPCR the cycle at which signal appears reflects the starting amount.)

Data set [4] concerns the target T1, Replicase polyprotein 1ab. The data set is described as follows: Inhibition of SARS-CoV-2 RdRp transfected in human HEK293T cells cotransfected nsp12. The class given is cell-based. An outline of the steps:
as §2

The target in data set [5] is T1, Replicase polyprotein 1ab. The data set is described as follows: Inhibition of SARS-CoV-2 RdRp transfected in human HEK293T cells cotransfected nsp12 along with nsp14 and nsp10. It is filed as cell-based. An outline of the steps: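 HEK293T cell-based Gaussia luciferase RdRp reporter assay. Cells were co-transfected with CoV-Gluc, nsp12, nsp7, nsp8, nsp10 and nsp14 plasmids (1:10:30:30:25:25) so that the nsp14/nsp10 exoribonuclease was present. Gluc activity was measured after compound treatment.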

A further data set has as its system HEK293T. The data set is described as follows: Ratio of IC50 for inhibition of SARS-CoV-2 RdRp transfected in human HEK293T cells cotransfected nsp12 along with nsp14/nsp10 to IC50 for inhibition of SARS-CoV-2 RdRp transfected in human HEK293T cells cotransfected with nsp12. It is filed as cell-based. The note with it: Severe acute respiratory syndrome coronavirus 2.

Another data set relates to Human coronavirus OC43. Description: Antiviral activity against HCoV-OC43 infected in HCT-8 cells assessed as reduction in viral replication treated 1 hr post infection and measured after 120 hrs post infection by MTS cell proliferation colorimetric assay. The class given is functional, cell-based. An outline of the steps:
(§5)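 HCT-8 cells infected with HCoV-OC43 at MOI 0.1, and LLC-MK2 cells infected with HCoV-NL63 strain Amsterdam I at MOI 0.01. Serial compound dilutions were added 1 h post-infection in 2% FBS. Incubation was 120 h at 33 °C in 5% CO2. MTS reagent was then added for 3 h at 37 °C and absorbance read at 490 nm.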

Data set [6] is described as follows: Antiviral activity against HCoV-NL63 infected in LLC-MK2 cells assessed as reduction in viral replication treated 1 hr post infection and measured after 120 hrs post infection by MTS cell proliferation colorimetric assay. The class given is functional, cell-based. The following applies: Human coronavirus NL63, LLC-MK2. The gist of the method: as §5
Data set [7] is described as follows: as §3. It is filed as cell-based, HEK-293T. The following applies: HEK293T cells. The gist of the method: as §4

Structures are written as SMILES.

In the case of `COc1ccccc1CNC(=O)CSc1c[nH]c2cc(Br)ccc12`, the IC50 in [1] (read-out: IC50) came out at 10 µM. For the same compound, the CC50 in the data set with HEK-293T was above 100 µM.

For `O=C(CSc1c[nH]c2c(Br)cccc12)N(Cc1ccccc1)Cc1ccccc1`, the IC50 in data set [1] (read-out: IC50) was found to be 7.08 µM. For the same compound, in the data set with HEK-293T, the half-maximal cytotoxic concentration (CC50) is above 100 µM.

For the compound `Cn1cc(SCC(=O)N(Cc2ccccc2)Cc2ccccc2)c2ccccc21`, the IC50 in data set [1] (read-out: IC50) came out at 12.3 µM. In the data set on HEK-293T, the CC50 was determined as 91.2 µM.

As for `COc1ccccc1CNC(=O)CSc1c[nH]c2ccc(Br)cc12`, the IC50 in [1] (read-out: IC50) was found to be 10.7 µM. Moreover, the half-maximal cytotoxic concentration (CC50) in the data set on HEK-293T is above 100 µM.

As to `O=C(CSc1c[nH]c2ccccc12)N(Cc1ccccc1)Cc1ccccc1`, the inhibition entry in data set [2] and in data set [3] was “Dose-Dependent Effect” in each case. The cytotoxic concentration (CC50) with HEK-293T is above 100 µM. Also, the IC50 in data set [4] is 3.35 µM; in data set [5], 4.01 µM. Further, the Ratio IC50 with HEK293T stood at 1.2.

Take `CCOc1ccccc1CN(OC)C(=O)CSc1c[nH]c2cccc(Br)c12`: the inhibition entry in data set [2] and in [3] was “Dose-Dependent Effect” in each case. For the same compound, the cytotoxic concentration (CC50) in the data set with HEK-293T was above 100 µM. Besides, the 50% inhibitory concentration (IC50) in data set [4] was 1.11 µM; in [5], 1.89 µM; in [6] it was above 50 µM. For the same compound, the Ratio IC50 in the data set with HEK293T was found to be 1.7. Further, the Activity entry in the data set with Human coronavirus OC43 was “Dose-Dependent Effect”.

Turning to `O=C(CSc1c[nH]c2c(Br)cccc12)NCc1ccc(Cl)c(Cl)c1`, the IC50 in [1] (read-out: IC50) was found to be 4.55 µM. In addition, in the data set on HEK-293T, the half-maximal cytotoxic concentration (CC50) is above 100 µM.

Regarding `O=C(CSc1c[nH]c2ccccc12)NCc1ccccc1`, the 50% inhibitory concentration (IC50) in [1] (read-out: IC50) worked out at 6.81 µM. Moreover, the CC50 in the data set on HEK-293T was above 100 µM.

As to `CN(Cc1ccccc1)C(=O)CSc1c[nH]c2ccccc12`, the inhibition entry in data set [2] and in data set [3] was “Dose-Dependent Effect” each time. Besides, the CC50 in the data set with HEK-293T is above 100 µM. For the same compound, the figures for the IC50 in data set [4] and in data set [5] were 4.55 µM and 5.37 µM, respectively. Further, in the data set on HEK293T, the Ratio IC50 is 1.18.

As for `Cn1cc(SCC(=O)NCc2ccccc2)c2ccccc21`, the half-maximal inhibitory concentration (IC50) in [1] (read-out: IC50) worked out at 26.9 µM. Moreover, the cytotoxic concentration (CC50) with HEK-293T was 95.5 µM.

`CN(C)CCOc1ccc(CNC(=O)CSc2c[nH]c3ccccc23)cc1`: the IC50 in data set [1] (read-out: IC50) stood at 9.08 µM. Further, in the data set on HEK-293T, the 50% cytotoxic concentration (CC50) was above 100 µM.

As for `O=C(CSc1c[nH]c2cccc(Br)c12)NCc1ccc(Cl)c(Cl)c1`, the half-maximal inhibitory concentration (IC50) in data set [1] (read-out: IC50) stood at 7.21 µM. In the data set with HEK-293T, the CC50 was above 100 µM.

With `CN(Cc1ccccc1)C(=O)CSc1c[nH]c2c(Br)cccc12`, the 50% inhibitory concentration (IC50) in [1] (read-out: IC50) turned out to be 20.9 µM. In addition, the CC50 in the data set with HEK-293T stood at 52.5 µM.

Regarding `O=C(CSc1c[nH]c2cccc(Br)c12)N(Cc1ccccc1)Cc1ccccc1`, the inhibition entry in data set [2] and in data set [3] was “Dose-Dependent Effect” in each case. In the data set with HEK-293T, the half-maximal cytotoxic concentration (CC50) was 25.7 µM. Besides, the IC50 came to 3.76 µM in data set [4] and 3.85 µM in [5]. Further, in the data set with HEK293T, the Ratio IC50 came to 1.02.

In the case of `CN(C)CCOc1ccc(CNC(=O)CSc2cn(C)c3ccccc23)cc1`, the IC50 in [1] (read-out: IC50) stood at 8.91 µM. The CC50 in the data set with HEK-293T was above 100 µM.

For the compound `O=C(CSc1c[nH]c2ccccc12)NCc1ccc(C(F)(F)F)cc1`, in data set [1] (read-out: IC50), the concentration for half-maximal inhibition (IC50) was 7.94 µM. Besides, the CC50 in the data set on HEK-293T was above 100 µM.

For the compound `Cn1cc(SCC(=O)NCc2ccc(C(F)(F)F)cc2)c2ccccc21`, the IC50 entry in data set [1] (hek293t) is on record as “Not Active”. The CC50 in the data set with HEK-293T is above 100 µM.

For `Cn1cc(SCC(=O)NCc2ccc(Cl)c(Cl)c2)c2ccccc21`, the 50% inhibitory concentration (IC50) in data set [1] (read-out: IC50) is 7.5 µM. Moreover, the CC50 in the data set with HEK-293T is above 100 µM.

With `COc1ccccc1CNC(=O)CSc1c[nH]c2cccc(Br)c12`, the IC50 in data set [1] (read-out: IC50) came to 8.71 µM. For the same compound, the CC50 in the data set on HEK-293T was above 100 µM.

As for `COc1ccccc1CNC(=O)CSc1cn(C)c2ccccc12`, the 50% inhibitory concentration (IC50) in data set [1] (read-out: IC50) was 9.82 µM. In the data set on HEK-293T, the CC50 was above 100 µM.

Consider `COc1ccccc1CNC(=O)CSc1c[nH]c2c(-c3ccccc3)cccc12`, for which the inhibition result in [2] and in data set [3] was “Dose-Dependent Effect” throughout. In the data set on HEK-293T, the cytotoxic concentration (CC50) stood at 95.5 µM. Moreover, the IC50 was found to be 1.65 µM in [4] and 2.18 µM in [5]. Also, the Ratio IC50 in the data set with HEK293T came to 1.32.

In the case of `O=C(CSc1c[nH]c2cc(Br)ccc12)NCc1ccc(Cl)c(Cl)c1`, in [1] (read-out: IC50), the half-maximal inhibitory concentration (IC50) is 8.71 µM. The CC50 in the data set with HEK-293T was 67.6 µM.

In the case of `C[C@@H](NC(=O)CSc1c[nH]c2ccccc12)c1ccccc1`, the half-maximal inhibitory concentration (IC50) in data set [1] (read-out: IC50) amounted to 6.68 µM. In the data set on HEK-293T, the CC50 was above 100 µM.

In the case of `CCC(CC)COC(=O)[C@H](C)N[P@](=O)(OC[C@H]1O[C@@](C#N)(c2ccc3c(N)ncnn23)[C@H](O)[C@@H]1O)Oc1ccccc1`, the CC50 at 24 h in data set [7] was above 100 µM. Further, the inhibition result in data set [3] was “Dose-Dependent Effect”.

Turning to `COc1ccccc1CN(C)C(=O)CSc1c[nH]c2ccccc12`, the IC50 in data set [1] (read-out: IC50) came to 7.64 µM. The half-maximal cytotoxic concentration (CC50) with HEK-293T was above 100 µM.

Consider `CN(Cc1ccccc1)C(=O)CSc1c[nH]c2cccc(Br)c12`, for which the 50% inhibitory concentration (IC50) in [1] (read-out: IC50) was 4.73 µM. Besides, in the data set on HEK-293T, the CC50 stood at 25.1 µM.

Turning to `COc1ccccc1CNC(=O)CSc1c[nH]c2c(Br)cccc12`, the IC50 in data set [1] (read-out: IC50) stood at 7.08 µM. The 50% cytotoxic concentration (CC50) in the data set on HEK-293T was 72.4 µM.

As to `O=C(CSc1c[nH]c2ccc(Br)cc12)NCc1ccc(Cl)c(Cl)c1`, the half-inhibitory concentration (IC50) in data set [1] (read-out: IC50) worked out at 9.77 µM. For the same compound, the CC50 with HEK-293T is above 100 µM.
